Assay results from ChEMBL document CHEMBL4689842, “EUbOPEN Chemogenomics Library wave 1” (2021).

How the values were obtained:
Assay type in all cases: toxicity, cell-based
[1] = test system: U2OS; test: Incucyte cell viability with U2OS; details: human, 10 µM, compound concentration 10 uM; note: filed as whole numbers so only -1 and 0 and 1 occur
[2] = test system: Fibroblast; test: Multiplex assay against human fibroblast
In short: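 Hoechst33342, BioTracker Green Microtubule Cytoskeleton Dye, MitoTracker Red and Annexin V Alexa Fluor 680 were added to live cells at seeding, and imaging on a CQ1 microscope at 37°C and 5% CO2 followed compound addition. Gating by CellPathfinder machine learning separated cells into Hoechst high-intensity objects or normal cells, then normal cells into healthy, pyknosed or fragmented nuclei, then pyknosed cells into mitotic or apoptotic. Per cents of healthy-nucleus cells are reported for the tubulin, mitochondrial-mass and membrane-permeability phenotypes.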

[3] = test system: Fibroblast; test: Incucyte cell viability with human fibroblast; details: 10 µM, compound concentration 10 uM; note: filed as whole numbers so only -1 and 0 and 1 occur
[4] = 6 h, replicate number 1, timepoint 6 hours
[5] = 12 h, replicate number 1, timepoint 12 hours
[6] = 18 h, replicate number 1, timepoint 18 hours
[7] = 24 h, replicate number 1, timepoint 24 hours
[8] = 12 h, 1 µM, compound concentration 1 uM, replicate 1
[9] = 12 h, 1 µM, compound concentration 1 uM, replicate 2
[10] = 12 h, 10 µM, compound concentration 10 uM, replicate 1
[11] = 12 h, 10 µM, compound concentration 10 uM, replicate 2
[12] = 24 h, 1 µM, compound concentration 1 uM, replicate 1
[13] = 24 h, 1 µM, compound concentration 1 uM, replicate 2
[14] = 24 h, 10 µM, compound concentration 10 uM, replicate 1
[15] = 24 h, 10 µM, compound concentration 10 uM, replicate 2
[16] = 48 h, 1 µM, compound concentration 1 uM, replicate 1
[17] = 48 h, 1 µM, compound concentration 1 uM, replicate 2
[18] = 48 h, 10 µM, compound concentration 10 uM, replicate 1
[19] = 48 h, 10 µM, compound concentration 10 uM, replicate 2

Compound: Cc1c(P(=S)(c2ccccc2)c2ccccc2)n2ccccc2[n+]1C/C=C/c1ccccc1.[Br-]
- Growth Rate [1, 4]: 0
- Growth Rate [1, 5]: 0
- Growth Rate [1, 6]: 0
- Growth Rate [1, 7]: 0
- Population Apoptotic (%) [2, 8]: 63%
- Population Fragmented Nuclei (%) [2, 8]: 26%
- Population Healthy Nuclei (%) [2, 8]: 43%
- Population Hoechst High Intensity Objects (%) [2, 8]: 7%
- Population Membrane Permeable-Phenotype (%) [2, 8]: 7%
- Population Mitochondria Different-Phenotype (%) [2, 8]: 28%
- Population Mitotic Cells (%) [2, 8]: 36%
- Population Normal (%) [2, 8]: 92%
- Population Pyknosed Nuclei (%) [2, 8]: 30%
- Population Tubulin-Different-Phenotype (%) [2, 8]: 60%
- Total Cell Count [2, 8]: 177
- Population Apoptotic (%) [2, 9]: 75%
- Population Fragmented Nuclei (%) [2, 9]: 50%
- Population Healthy Nuclei (%) [2, 9]: 45%
- Population Hoechst High Intensity Objects (%) [2, 9]: 22%
- Population Membrane Permeable-Phenotype (%) [2, 9]: 10%
- Population Mitochondria Different-Phenotype (%) [2, 9]: 50%
- Population Mitotic Cells (%) [2, 9]: 25%
- Population Normal (%) [2, 9]: 77%
- Population Pyknosed Nuclei (%) [2, 9]: 4%
- Population Tubulin-Different-Phenotype (%) [2, 9]: 31%
- Total Cell Count [2, 9]: 93
- Population Apoptotic (%) [2, 10]: 73%
- Population Fragmented Nuclei (%) [2, 10]: 23%
- Population Healthy Nuclei (%) [2, 10]: 14%
- Population Hoechst High Intensity Objects (%) [2, 10]: 14%
- Population Membrane Permeable-Phenotype (%) [2, 10]: 5%
- Population Mitochondria Different-Phenotype (%) [2, 10]: 64%
- Population Mitotic Cells (%) [2, 10]: 26%
- Population Normal (%) [2, 10]: 85%
- Population Pyknosed Nuclei (%) [2, 10]: 62%
- Population Tubulin-Different-Phenotype (%) [2, 10]: 88%
- Total Cell Count [2, 10]: 137
- Population Apoptotic (%) [2, 11]: 94%
- Population Fragmented Nuclei (%) [2, 11]: 21%
- Population Healthy Nuclei (%) [2, 11]: 10%
- Population Hoechst High Intensity Objects (%) [2, 11]: 8%
- Population Membrane Permeable-Phenotype (%) [2, 11]: 83%
- Population Mitochondria Different-Phenotype (%) [2, 11]: 83%
- Population Mitotic Cells (%) [2, 11]: 5%
- Population Normal (%) [2, 11]: 91%
- Population Pyknosed Nuclei (%) [2, 11]: 68%
- Population Tubulin-Different-Phenotype (%) [2, 11]: 83%
- Total Cell Count [2, 11]: 108
- Population Apoptotic (%) [2, 12]: 70%
- Population Fragmented Nuclei (%) [2, 12]: 22%
- Population Healthy Nuclei (%) [2, 12]: 58%
- Population Hoechst High Intensity Objects (%) [2, 12]: 9%
- Population Membrane Permeable-Phenotype (%) [2, 12]: 5%
- Population Mitochondria Different-Phenotype (%) [2, 12]: 40%
- Population Mitotic Cells (%) [2, 12]: 29%
- Population Normal (%) [2, 12]: 90%
- Population Pyknosed Nuclei (%) [2, 12]: 19%
- Population Tubulin-Different-Phenotype (%) [2, 12]: 59%
- Total Cell Count [2, 12]: 181
- Population Apoptotic (%) [2, 13]: 75%
- Population Fragmented Nuclei (%) [2, 13]: 55%
- Population Healthy Nuclei (%) [2, 13]: 40%
- Population Hoechst High Intensity Objects (%) [2, 13]: 33%
- Population Membrane Permeable-Phenotype (%) [2, 13]: 9%
- Population Mitochondria Different-Phenotype (%) [2, 13]: 31%
- Population Mitotic Cells (%) [2, 13]: 25%
- Population Normal (%) [2, 13]: 66%
- Population Pyknosed Nuclei (%) [2, 13]: 3%
- Population Tubulin-Different-Phenotype (%) [2, 13]: 15%
- Total Cell Count [2, 13]: 124
- Population Apoptotic (%) [2, 14]: 85%
- Population Fragmented Nuclei (%) [2, 14]: 17%
- Population Healthy Nuclei (%) [2, 14]: 10%
- Population Hoechst High Intensity Objects (%) [2, 14]: 18%
- Population Membrane Permeable-Phenotype (%) [2, 14]: 8%
- Population Mitochondria Different-Phenotype (%) [2, 14]: 83%
- Population Mitotic Cells (%) [2, 14]: 14%
- Population Normal (%) [2, 14]: 81%
- Population Pyknosed Nuclei (%) [2, 14]: 71%
- Population Tubulin-Different-Phenotype (%) [2, 14]: 75%
- Total Cell Count [2, 14]: 138
- Population Apoptotic (%) [2, 15]: 100%
- Population Fragmented Nuclei (%) [2, 15]: 23%
- Population Healthy Nuclei (%) [2, 15]: 38%
- Population Hoechst High Intensity Objects (%) [2, 15]: 26%
- Population Membrane Permeable-Phenotype (%) [2, 15]: 81%
- Population Mitochondria Different-Phenotype (%) [2, 15]: 81%
- Population Mitotic Cells (%) [2, 15]: 0%
- Population Normal (%) [2, 15]: 73%
- Population Pyknosed Nuclei (%) [2, 15]: 38%
- Population Tubulin-Different-Phenotype (%) [2, 15]: 81%
- Total Cell Count [2, 15]: 163
- Population Apoptotic (%) [2, 16]: 60%
- Population Fragmented Nuclei (%) [2, 16]: 33%
- Population Healthy Nuclei (%) [2, 16]: 54%
- Population Hoechst High Intensity Objects (%) [2, 16]: 12%
- Population Membrane Permeable-Phenotype (%) [2, 16]: 6%
- Population Mitochondria Different-Phenotype (%) [2, 16]: 42%
- Population Mitotic Cells (%) [2, 16]: 40%
- Population Normal (%) [2, 16]: 87%
- Population Pyknosed Nuclei (%) [2, 16]: 11%
- Population Tubulin-Different-Phenotype (%) [2, 16]: 64%
- Total Cell Count [2, 16]: 191
- Population Apoptotic (%) [2, 17]: 100%
- Population Fragmented Nuclei (%) [2, 17]: 29%
- Population Healthy Nuclei (%) [2, 17]: 70%
- Population Hoechst High Intensity Objects (%) [2, 17]: 10%
- Population Membrane Permeable-Phenotype (%) [2, 17]: 2%
- Population Mitochondria Different-Phenotype (%) [2, 17]: 48%
- Population Mitotic Cells (%) [2, 17]: 0%
- Population Normal (%) [2, 17]: 89%
- Population Pyknosed Nuclei (%) [2, 17]: 0%
- Population Tubulin-Different-Phenotype (%) [2, 17]: 72%
- Total Cell Count [2, 17]: 123
- Population Apoptotic (%) [2, 18]: 92%
- Population Fragmented Nuclei (%) [2, 18]: 36%
- Population Healthy Nuclei (%) [2, 18]: 21%
- Population Membrane Permeable-Phenotype (%) [2, 18]: 0%
- Population Mitochondria Different-Phenotype (%) [2, 18]: 85%
- Population Mitotic Cells (%) [2, 18]: 7%
- Population Pyknosed Nuclei (%) [2, 18]: 42%
- Population Tubulin-Different-Phenotype (%) [2, 18]: 95%
- Total Cell Count [2, 18]: 141
- Population Apoptotic (%) [2, 19]: 84%
- Population Fragmented Nuclei (%) [2, 19]: 52%
- Population Healthy Nuclei (%) [2, 19]: 18%
- Population Hoechst High Intensity Objects (%) [2, 19]: 32%
- Population Membrane Permeable-Phenotype (%) [2, 19]: 25%
- Population Mitochondria Different-Phenotype (%) [2, 19]: 75%
- Population Mitotic Cells (%) [2, 19]: 15%
- Population Normal (%) [2, 19]: 67%
- Population Pyknosed Nuclei (%) [2, 19]: 29%
- Population Tubulin-Different-Phenotype (%) [2, 19]: 100%
- Total Cell Count [2, 19]: 65
- Growth Rate ([3]; 0 h, replicate number 1, timepoint 0 hours): 0
- Growth Rate [3, 4]: 0
- Growth Rate [3, 5]: 0
- Growth Rate [3, 6]: 0
- Growth Rate [3, 7]: 0
